# Experimental data reported in ChEMBL document CHEMBL1133653, “bis(2-(Acylamino)phenyl) disulfides, 2-(acylamino)benzenethiols, and S-(2-(acylamino)phenyl) alkanethioates as novel inhibitors of cholesteryl ester transfer protein” (J Med Chem, 2000).
# pIC50: −log10 of the molar value.
# Legend:
# [1] = molecular target: T1, Cholesteryl ester transfer protein (Homo sapiens, UniProt P11597); assay: In vitro concentration required to inhibit 50% of cholesteryl ester transfer protein mediated cholesteryl ester transfer from HDL to VLDL and LDL in human plasma; assay type: cell-free
# T1 sequence (P11597 whole entry): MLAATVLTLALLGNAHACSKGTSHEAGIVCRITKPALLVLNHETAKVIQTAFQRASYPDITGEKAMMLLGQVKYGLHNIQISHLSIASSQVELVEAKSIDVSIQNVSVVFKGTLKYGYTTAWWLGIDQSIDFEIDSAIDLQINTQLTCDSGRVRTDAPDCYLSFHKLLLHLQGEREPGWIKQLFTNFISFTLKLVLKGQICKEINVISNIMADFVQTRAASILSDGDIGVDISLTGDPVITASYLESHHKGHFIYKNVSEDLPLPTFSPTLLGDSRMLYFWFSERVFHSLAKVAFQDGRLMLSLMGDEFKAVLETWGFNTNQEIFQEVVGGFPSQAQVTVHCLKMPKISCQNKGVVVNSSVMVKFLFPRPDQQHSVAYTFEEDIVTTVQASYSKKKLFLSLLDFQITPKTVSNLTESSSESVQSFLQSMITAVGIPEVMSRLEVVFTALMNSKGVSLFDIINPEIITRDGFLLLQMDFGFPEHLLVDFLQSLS
# How it was run: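 Compound dissolved in 1:1 N-methyl-2-pyrrolidinone/PEG 400 and added to human plasma, with organic solvent at 2% final. Plasma then incubated with [3H]CE-labelled HDL at 37 °C for 4 h. ApoB lipoproteins precipitated with dextran sulfate (0.075% final) and MgCl2 (37.5 mM final). Transfer taken as the loss of supernatant HDL radioactivity. IC50 estimated from five-dose response curves.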
# Oryctolagus cuniculus [2] = assay: In vivo percent inhibition of cholesteryl ester transfer protein was measured 3h after oral administration of 10 mg/kg JW rabbits plasma; assay type: functional
# How it was run: (§1)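 Male JW rabbits, 11-15 weeks old, dosed orally; plasma taken 3 h post-dose and spun at 11000g for 5 min at 4 °C. Plasma (1.8 µL) diluted to 600 µL in Tris-buffered saline pH 7.4 with 0.1 mg/mL BSA. Incubated 15 h at 37 °C with [3H]CE-HDL and VLDL/LDL, then VLDL/LDL precipitated with dextran sulfate/MgCl2 and supernatant counted. Inhibition expressed relative to vehicle-dosed rabbits.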
# Oryctolagus cuniculus [3] = assay: In vivo percent inhibition of cholesteryl ester transfer protein was measured 3h after oral administration of 30 mg/kg JW rabbits plasma; assay type: functional; how it was run: as §1
# [4] = molecular target: T2, Cholesteryl ester transfer protein (Homo sapiens) (UniProt P11597); assay: Percent inhibition of cholesteryl ester transfer protein in human plasma at 9 uM; assay type: cell-free
# T2 sequence (whole entry): T1 sequence (P11597 whole entry)
# Oryctolagus cuniculus [5] = assay: In vivo percent elevation evaluated from the plasma HDL levels in JW rabbits by oral administration of 30 mg/kg once a day for 3 days; assay type: functional
# How it was run: (§2)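 Male JW rabbits, 11-15 weeks old, N = 5, dosed orally once daily for 3 days. ApoB lipoproteins in plasma precipitated with 13% PEG 6000, and HDL cholesterol measured by enzymatic assay. Elevation expressed relative to vehicle-dosed rabbits.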
# Oryctolagus cuniculus [6] = assay: In vivo percent elevation evaluated from the plasma HDL levels in JW rabbits by oral administration of 100 mg/kg once a day for 3 days; assay type: functional; how it was run: as §2
# [7] = molecular target: T2, Cholesteryl ester transfer protein (Homo sapiens); assay: Percent inhibition of cholesteryl ester transfer protein in human plasma at 5 uM; assay type: cell-free
Structure (SMILES),pIC50 [1],also measured
CC1(C(=O)Nc2ccccc2SSc2ccccc2NC(=O)C2(C)CCCCC2)CCCCC1,5.10,–
CC(=O)Nc1ccccc1SSc1ccccc1NC(C)=O,3.30,–
CN(C(=O)C(C)(C)C)c1ccccc1SSc1ccccc1N(C)C(=O)C(C)(C)C,< 3.52,–
CCCCCCCC1(C(=O)Nc2ccccc2S)CCCCC1,5.15,–
CCC(CC)CC1(C(=O)Nc2ccccc2SC(=O)C(C)C)CCCCC1 [DALCETRAPIB],5.22,inhibition in vivo at 10 mg/kg (Oryctolagus cuniculus [2]): 35%; inhibition in vivo at 30 mg/kg (Oryctolagus cuniculus [3]): 95%; inhibition [4]: 50%; Elevation (Oryctolagus cuniculus [5]): 27%; Elevation (Oryctolagus cuniculus [6]): 54%
CCCCCCCC(=O)Nc1ccccc1SSc1ccccc1NC(=O)CCCCCCC,4.68,–
CC(C)(C)C(=O)Nc1ccc(SSc2ccc(NC(=O)C(C)(C)C)cc2)cc1,< 3.30,–
CCC(CC)CC1(C(=O)Nc2ccccc2SC)CCCCC1,< 3.52,–
CC(C)CCCC1(C(=O)Nc2ccccc2S)CCCCC1,5.22,–
CCC(CC)CC1(C(=O)Nc2ccccc2SC(=O)C(C)(C)C)CCCCC1,–,inhibition in vivo at 30 mg/kg (Oryctolagus cuniculus [3]): 32%
CCC(CC)CC1(C(=O)Nc2ccccc2S)CCCCC1,5.30,inhibition [7]: 50%
CCC(CC)CC1(C(=O)Nc2ccccc2SC(C)=O)CCCCC1,–,inhibition in vivo at 30 mg/kg (Oryctolagus cuniculus [3]): 40%
CC(C)(C)C(=O)Nc1ccccc1SSc1ccccc1NC(=O)C(C)(C)C,4.89,–
CCCCC1(C(=O)Nc2ccccc2S)CCCCC1,5.05,–
CCCCCC1(C(=O)Nc2ccccc2S)CCCCC1,5.15,–
CC1(C(=O)Nc2ccccc2OC(=O)Cc2ccccc2)CCCCC1,< 3.52,–
CCCCCCC1(C(=O)Nc2ccccc2S)CCCCC1,5.22,–
CC(C)(C)C(=O)Nc1cccc(SSc2cccc(NC(=O)C(C)(C)C)c2)c1,< 3.30,–
CCC(=O)Nc1ccccc1SSc1ccccc1NC(=O)CC,3.74,–
CC(C)(C)NC(=O)c1ccccc1SSc1ccccc1C(=O)NC(C)(C)C,< 3.30,–
